PvdQ inh = blocks Pseudomonas aeruginosa PvdQ acylase activity; purified PvdQ acylase, fluorescence plate reader; inhibition, % at 10 µM; actives 0.063% (n = 340,000); AID 488965; in the data active = inhibition above about 30%, passing the limit was not always enough
dFosB activator = enhances mouse delta FosB homodimer DNA binding. P13346. purified delta FosB, TAMRA-CDK5 oligo fluorescence polarization; percent of positive-control signal above neutral wells. activation, % at 25 µM. actives 0.99% (n = 340,000). AID 493131;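 active = mean activation above about 17%, with every replicate also reaching it, limit read from the data, passing the limit was not always enough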
Target sequence (P13346 whole entry, looked up): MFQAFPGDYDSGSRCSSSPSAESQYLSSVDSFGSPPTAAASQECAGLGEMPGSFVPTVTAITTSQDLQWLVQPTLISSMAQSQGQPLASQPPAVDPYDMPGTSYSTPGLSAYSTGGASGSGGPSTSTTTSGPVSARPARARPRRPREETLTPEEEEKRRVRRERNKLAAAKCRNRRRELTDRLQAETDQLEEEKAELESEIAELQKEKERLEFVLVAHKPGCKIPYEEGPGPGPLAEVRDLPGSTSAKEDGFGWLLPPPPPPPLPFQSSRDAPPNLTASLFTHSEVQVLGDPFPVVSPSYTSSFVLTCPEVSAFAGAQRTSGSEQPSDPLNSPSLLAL
rRNA inh HTS = inhibits bacterial ribosomal RNA function over humanized ribosomes; E. coli WT GFP vs humanized-ribosome RFP mutants, fluorescence, 24 h; stronger effect = lower value; DMSO median 0, no signal -100; GFP signal change (wild-type ribosome), % (no concentration beside the values); actives 1.6% (n = 350,000); AID 720706;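 active = significant combined selectivity score with lowered wild-type GFP, culture density cut under 30%, mutant RFP and density less affected; inactive = any of these conditions unmet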
SR-BI HDL uptake = inhibitors of mouse SR-BI mediated HDL lipid uptake; Q61009; ldlA[mSR-BI] CHO cells, DiI-HDL uptake fluorescence, 3 h; inhibition, % at 12.5 µM; actives 0.96% (n = 320,000);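 active = mean replicate inhibition of at least 70% and a set share of replicates each scoring 70 or more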
SR-BI uptake up = enhances SR-BI lipid uptake from DiI-HDL; CHO ldlA[mSR-BI] cells, DiI-HDL uptake fluorescence, 3 h; 100 = double the neutral-control signal; activation, % at 12.5 µM; actives 0.096% (n = 320,000); AID 504775;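 active = mean replicate activation of at least 60% and every replicate at or above 60%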
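System: LDL receptor-deficient CHO ldlA cells overexpressing murine SR-BI | Timing: 3 h uptake period with compound, 37 °C | Medium: HEPES-buffered (25 mM, pH 7.4) F12 plus 0.5% BSA | Dosing: Single-point compound dose | Signal: Bottom-read fluorescence, 550/595 nm | Read-out: Retained DiI signal reflecting DiI-HDL uptake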
XiGFP reactiv = activators of X-chromosome reactivation in mouse fibroblasts; activation, % at 7.58 µM; actives 0.055% (n = 360,000); XiGFP mouse fibroblasts, % GFP-positive cells imaging, 3 d; cells co-treated with 5-aza-dC sensitizer; scaled so ellipticine positive control = 100%; AID 743238;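 active = mean normalized replicate activation at least 10% and every replicate at or above 10%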
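System: XiGFP fibroblasts, SV40-immortalized. Medium: DMEM plus 5-aza-dC sensitizer. Doses: single point. Timing: 3 d treatment, 15 min room-temperature fixation. Control set: ellipticine 6 µM.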
Numbers stand for hits. Sampled rows, rich in hits. Any-hit rate of the full collection: about 2.6%.

Screening CCCN=C1N(C)C[C@@H]2[C@@H]3C(=O)N(C)C(=O)[C@@H]3[C@](CC)(C(=O)OC)N12 returned PvdQ inh inactive, dFosB activator inactive, rRNA inh HTS inactive, SR-BI HDL uptake inactive, SR-BI uptake up inactive and XiGFP reactiv inactive.
`COc1cccc(/C=N/NC(=S)Nc2cccc(S(=O)(=O)N(C)C)c2)c1` gave PvdQ inh inactive, dFosB activator inactive, rRNA inh HTS -18, SR-BI HDL uptake inactive, SR-BI uptake up inactive and XiGFP reactiv inactive.
`Cc1ccc(N=Nc2cc(C)ccc2N)cc1` gave PvdQ inh inactive, dFosB activator inactive, rRNA inh HTS -52.8 and XiGFP reactiv inactive.
O=C(COc1ccc(Cl)cc1Cl)N1CCCN(C(=O)COc2ccc(Cl)cc2Cl)CC1 was read as PvdQ inh inactive, dFosB activator inactive, SR-BI HDL uptake 84.8 and SR-BI uptake up inactive.
For Cc1ccc(-c2cc(C(=O)N/N=C/c3c[nH]c4ccccc34)n[nH]2)o1 the results were PvdQ inh inactive, dFosB activator inactive, rRNA inh HTS inactive, SR-BI HDL uptake inactive, SR-BI uptake up inactive and XiGFP reactiv inactive.
Cc1cc(C)cc(-n2cccc2/C=C2/C(=N)N3C(=NC2=O)SN=C3S(C)(=O)=O)c1 was read as PvdQ inh inactive, dFosB activator inactive, rRNA inh HTS -27.6, SR-BI HDL uptake inactive, SR-BI uptake up inactive and XiGFP reactiv inactive.
Screening O=C(/C=C1\NC2(CCCC2)Cc2ccccc21)C(=O)N/N=C/c1ccc(O)c(O)c1 returned PvdQ inh inactive, dFosB activator inactive, rRNA inh HTS -21.3, SR-BI HDL uptake inactive, SR-BI uptake up inactive and XiGFP reactiv inactive.
For COc1cc2nc(Nc3ccc(C)c(Cl)c3)nc(N)c2cc1OC the results were PvdQ inh inactive, dFosB activator 59, rRNA inh HTS inactive, SR-BI HDL uptake inactive, SR-BI uptake up inactive and XiGFP reactiv inactive.
For COc1cc(OC)cc(-c2cc(N)n(S(=O)(=O)Cc3ccccc3)n2)c1 the results were PvdQ inh inactive, dFosB activator inactive, rRNA inh HTS inactive, SR-BI HDL uptake inactive, SR-BI uptake up inactive and XiGFP reactiv inactive.
Screening CCCc1[nH]n(-c2nc3ccccc3s2)c(=O)c1C=NCC1CCCO1 (configuration not stated) returned PvdQ inh inactive, dFosB activator inactive, rRNA inh HTS -25, SR-BI HDL uptake inactive and SR-BI uptake up inactive.
Screening COc1cc(OC)cc(C(=O)Nc2nc(CC(=O)NCc3ccccc3OC)cs2)c1 returned PvdQ inh inactive, dFosB activator inactive, rRNA inh HTS inactive, SR-BI HDL uptake 70, SR-BI uptake up inactive and XiGFP reactiv inactive.
`NC(=O)c1ccc(NC(=O)COC(=O)c2cc([N+](=O)[O-])ccc2N2CCOCC2)cc1` gave PvdQ inh inactive, dFosB activator inactive, rRNA inh HTS inactive, SR-BI HDL uptake inactive, SR-BI uptake up inactive and XiGFP reactiv inactive.
Screening CCN1CCN(CC(O)COc2ccc(Cl)cc2)CC1 (configuration not stated) returned PvdQ inh inactive, dFosB activator inactive, SR-BI HDL uptake inactive and SR-BI uptake up inactive.
Screening CC(C)(C)c1cc(CCC(=O)NNC(=S)NC(=O)c2ccccc2)cc(C(C)(C)C)c1O returned PvdQ inh inactive, dFosB activator inactive, SR-BI HDL uptake 70.7 and SR-BI uptake up inactive.
CCOc1ccc2nc(NC3=NC(c4ccc(OC)cc4)CC(=O)N3)nc(C)c2c1 (configuration not stated) was read as PvdQ inh inactive, dFosB activator inactive, rRNA inh HTS inactive, SR-BI HDL uptake inactive and SR-BI uptake up inactive.
`O=C(O)c1ccc(-c2nc(-c3ccccc3)cs2)cc1` gave PvdQ inh inactive, dFosB activator inactive, rRNA inh HTS -20.5, SR-BI HDL uptake inactive, SR-BI uptake up inactive and XiGFP reactiv inactive.
For Cc1cnccc1CN(C)Cc1cn(C)nc1-c1ccc(Oc2ccccc2)cc1 the results were PvdQ inh inactive, dFosB activator inactive, rRNA inh HTS inactive, SR-BI HDL uptake inactive, SR-BI uptake up inactive and XiGFP reactiv inactive.
O=C(Nc1ccc2nn(-c3ccccc3)nc2c1)c1ccc2c(c1)OCCO2 was read as PvdQ inh inactive, dFosB activator inactive, SR-BI HDL uptake inactive and SR-BI uptake up inactive.
CCn1c2ccccc2c2cc(NC(=O)c3cc(OC)c(OC)c(OC)c3)ccc21 was read as PvdQ inh inactive, dFosB activator inactive, rRNA inh HTS inactive, SR-BI HDL uptake inactive and SR-BI uptake up inactive.
`Cc1cc(C(=O)COC(=O)c2ccc(O)cc2)c(C)n1-c1ccccc1F` gave PvdQ inh inactive, dFosB activator inactive, rRNA inh HTS -29.2, SR-BI HDL uptake inactive, SR-BI uptake up inactive and XiGFP reactiv inactive.
`CCOc1ccc(C(=O)Nc2nc3ccccc3[nH]2)cc1OCC` gave PvdQ inh inactive, dFosB activator inactive, rRNA inh HTS inactive, SR-BI HDL uptake 80.9, SR-BI uptake up inactive and XiGFP reactiv inactive.
COc1ccc(OCc2cc(C(=O)N3CCSCC3)no2)c(Cl)c1 was read as PvdQ inh inactive, dFosB activator inactive, rRNA inh HTS -28.9, SR-BI HDL uptake inactive, SR-BI uptake up inactive and XiGFP reactiv inactive.
CCN1CCN(c2ccc(NC(=O)c3ccc([N+](=O)[O-])o3)cc2Cl)CC1 was read as PvdQ inh inactive, dFosB activator inactive, rRNA inh HTS -37.7, SR-BI HDL uptake inactive, SR-BI uptake up inactive and XiGFP reactiv inactive.
CCN(CC)S(=O)(=O)c1ccc(-c2csc(C)n2)s1 was read as PvdQ inh inactive, dFosB activator inactive, rRNA inh HTS inactive, SR-BI HDL uptake inactive, SR-BI uptake up inactive and XiGFP reactiv inactive.
Cc1cccc2c(N=NC(=O)C(C)n3cnc4ccccc4c3=O)c(O)[nH]c12 (configuration not stated) was read as PvdQ inh inactive, dFosB activator inactive, rRNA inh HTS inactive and XiGFP reactiv inactive.
`CC1(C)Cc2c(c(-c3ccco3)nc3n[nH]c(N)c23)CO1` gave PvdQ inh inactive, dFosB activator inactive, SR-BI HDL uptake inactive and SR-BI uptake up inactive.
Screening O=S(=O)(c1ccccc1)N1C[C@H]2[C@@H](c3ccccc31)[C@H](CO)N2Cc1ccc(F)cc1 returned rRNA inh HTS inactive and XiGFP reactiv inactive.
Screening CCN(CC)c1ccc(C(=O)N/N=C/c2ccccc2OC(F)F)cc1 returned PvdQ inh inactive, dFosB activator inactive, SR-BI HDL uptake 85.5, SR-BI uptake up inactive and XiGFP reactiv inactive.
Screening O=C1CC(c2ccco2)c2ccc3ccccc3c2N1 (configuration not stated) returned PvdQ inh inactive, dFosB activator inactive, SR-BI HDL uptake inactive and SR-BI uptake up inactive.
For C[C@H](CO)N1C[C@H](C)[C@@H](CN(C)Cc2ccc(C(F)(F)F)cc2)Oc2ccc(NC(=O)Cc3ccccc3)cc2CC1=O the results were rRNA inh HTS inactive and XiGFP reactiv inactive.
CCOc1ccc(-c2[nH]ncc2-c2csc(C)n2)c(O)c1 was read as PvdQ inh inactive, dFosB activator inactive, rRNA inh HTS inactive, SR-BI HDL uptake inactive, SR-BI uptake up inactive and XiGFP reactiv inactive.

Assay outcomes deposited in PubChem BioAssay by Broad Institute.
